Measurements from ChEMBL document CHEMBL3593179, “Benzoic acid derivatives with improved antifungal activity: Design, synthesis, structure-activity relationship (SAR) and CYP53 docking studies” (2015).
The source made the active and inactive calls. The rule behind the calls is not given here.

Assays:
[1] = tested on: Curvularia lunata; assay: Antifungal activity against Cochliobolus lunatus strain MUCL 38696 at 100 uM by growth based assay; format: functional, organism-based
Outline: (§1)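 Mycelial discs cut from 5-day-old cultures were placed centrally on MEA (Blakeslee's formula) agar plates containing inhibitor at 0.1 mM final concentration or solvent control. Plates were incubated at 28°C and growth was scored daily. Radial growth rate (RGR) and initial growth inhibition (IGI) were derived and expressed as percent of the matching solvent control. Each compound was tested in triplicate.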

[2] = tested on: Pleurotus ostreatus; assay: Antifungal activity against Pleurotus ostreatus Plo5 at 100 uM by growth based assay; format: functional; outline: as §1
[3] = tested on: Aspergillus niger; assay: Antifungal activity against Aspergillus niger N402 cspA1 at 100 uM by growth based assay; format: functional; outline: as §1

Structure (SMILES)	inhibition [1]	other results
O=C(O)c1ccc(N2CCCCC2)cc1Cl	inactive	
O=C(O)c1ccc(-c2ccc(Cl)c(F)c2)cc1	Active	inhibition at 100 µM [2]: 75%; inhibition at 100 µM [3]: 30%
Cc1ccn(-c2ccc(C(=O)O)c(Cl)c2)n1	inactive	
Cc1cc(C)n(-c2ccc(C(=O)O)cc2)n1	inactive	
O=C(O)c1ccc(-c2ccc(Cl)cc2)cc1		inhibition [3]: inactive
O=C(O)c1ccc(-c2ccc(Cl)c(Cl)c2)cc1		inhibition [3]: inactive
O=C(O)c1ccc(N2CCCC2)cc1	inactive	
Cn1ccc(-c2ccc(C(=O)O)cc2)n1	inactive	
Cc1cc(C)n(-c2ccc(S(=O)(=O)O)cc2)n1	inactive	
O=C(O)c1ccc(C(=O)O)cc1	inactive	
Cc1ccc(C)n1-c1ccc(C(=O)O)cc1	inactive	
Cc1cc(C=O)c(C)n1-c1ccc(C(=O)O)cc1	inactive	
O=C(O)c1ccc(CN2CCCC2)cc1	inactive	
O=C(O)c1ccc(N2CCCC2=O)cc1	inactive	
O=C(O)c1ccc(-c2cccc(F)c2)cc1	Active	inhibition [3]: Active
O=C(O)c1ccc(-c2cccs2)cc1	Active	inhibition [2]: Active; inhibition [3]: Active

Structure (SMILES)	inhibition [1]	other results
O=C(O)c1ccc(-c2ccc(C(=O)O)cc2)cc1	inactive	
O=C(O)c1ccc2ccccc2c1	inactive	
O=C(O)c1ccc(-n2cccc2)cc1	Active	inhibition [2]: inactive; inhibition [3]: Active
O=C(O)c1ccc(-c2cc(F)c(F)cc2F)cc1	Active	inhibition [3]: Active
O=C(O)c1ccc(N2CCCC2)nc1	inactive	
CC1CCN(c2ccc(C(=O)O)cc2)CC1	Active	
O=C(O)c1ccc(-c2ccsc2)cc1	Active	inhibition at 100 µM [2]: 75%
O=C(O)c1ccc(N2CCCC2)cc1Cl	inactive	inhibition [3]: Active
O=C(O)c1ccc(C2CCCCC2)cc1	inactive	
O=C(O)c1ccc(F)cc1	inactive	
Cc1cc(C(=O)O)ccc1-n1c(C)ccc1C	inactive	
CC(=O)c1cc(C)n(-c2ccc(C(=O)O)cc2)c1C	inactive	
O=S(=O)(O)c1cc[n+](-c2ccc(Cl)cc2)cc1	inactive	
O=C(O)c1ncc(N2CCCC2)cc1Cl	inactive	
O=C(O)c1ccc(-c2ccc(F)cc2)cc1	Active	inhibition at 100 µM [2]: 75%; inhibition [3]: Active
Cc1cc(C(=O)O)ccc1-n1cccc1		inhibition [2]: inactive
